Test results taken from ChEMBL document CHEMBL5058577, “EUbOPEN Chemogenomics Library 2 (Multiplex)” (2022).

System: HEK-293T
Assay: Multiplex assay against HEK293T
Format: toxicity, cell-based
Details: human
How it was run: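 Phenotypes for tubulin, mitochondrial mass and membrane permeability are expressed as per cents of healthy-nucleus cells. Cells were stained live at seeding with Hoechst33342, BioTracker Green Microtubule Cytoskeleton Dye, MitoTracker Red and Annexin V Alexa Fluor 680, then imaged after compound addition on a CQ1 microscope at 37°C and 5% CO2. Machine-learning gating in CellPathfinder separated Hoechst high-intensity objects from normal cells, divided normal cells by nuclear state (healthy, pyknosed, fragmented) and divided pyknosed cells into mitotic or apoptotic.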

[1] = 12 h, 1 µM, compound concentration 1 uM, replicate 1
[2] = 12 h, 1 µM, compound concentration 1 uM, replicate 2
[3] = 12 h, 10 µM, compound concentration 10 uM, replicate 1
[4] = 12 h, 10 µM, compound concentration 10 uM, replicate 2
[5] = 24 h, 1 µM, compound concentration 1 uM, replicate 1
[6] = 24 h, 1 µM, compound concentration 1 uM, replicate 2
[7] = 24 h, 10 µM, compound concentration 10 uM, replicate 1
[8] = 24 h, 10 µM, compound concentration 10 uM, replicate 2
[9] = 48 h, 1 µM, compound concentration 1 uM, replicate 1
[10] = 48 h, 1 µM, compound concentration 1 uM, replicate 2
[11] = 48 h, 10 µM, compound concentration 10 uM, replicate 1
[12] = 48 h, 10 µM, compound concentration 10 uM, replicate 2

CCOc1c2c(c(OCC)c3ncccc13)CN(c1ccc(CS(=O)(=O)NC(=O)Cc3ccccc3OC)cc1C)C2=O
Population Apoptotic (%) [1]: 33% | Population Fragmented Nuclei (%) [1]: 3% | Population Healthy Nuclei (%) [1]: 81% | Population Hoechst High Intensity Objects (%) [1]: 6% | Population Membrane Permeable-Phenotype (%) [1]: 0% | Population Mitochondria Different-Phenotype (%) [1]: 43% | Population Mitotic Cells (%) [1]: 66% | Population Normal (%) [1]: 93% | Population Pyknosed Nuclei (%) [1]: 14% | Population Tubulin-Different-Phenotype (%) [1]: 31% | Total Cell Count [1]: 356 | Population Apoptotic (%) [2]: 35% | Population Fragmented Nuclei (%) [2]: 5% | Population Healthy Nuclei (%) [2]: 82% | Population Hoechst High Intensity Objects (%) [2]: 5% | Population Mitochondria Different-Phenotype (%) [2]: 54% | Population Mitotic Cells (%) [2]: 64% | Population Normal (%) [2]: 94% | Population Pyknosed Nuclei (%) [2]: 12% | Population Tubulin-Different-Phenotype (%) [2]: 16% | Total Cell Count [2]: 355 | Population Apoptotic (%) [3]: 45% | Population Fragmented Nuclei (%) [3]: 9% | Population Healthy Nuclei (%) [3]: 78% | Population Hoechst High Intensity Objects (%) [3]: 4% | Population Membrane Permeable-Phenotype (%) [3]: 0% | Population Mitochondria Different-Phenotype (%) [3]: 49% | Population Mitotic Cells (%) [3]: 54% | Population Normal (%) [3]: 95% | Population Pyknosed Nuclei (%) [3]: 12% | Population Tubulin-Different-Phenotype (%) [3]: 34% | Total Cell Count [3]: 367 | Population Apoptotic (%) [4]: 53% | Population Fragmented Nuclei (%) [4]: 7% | Population Healthy Nuclei (%) [4]: 76% | Population Hoechst High Intensity Objects (%) [4]: 9% | Population Mitochondria Different-Phenotype (%) [4]: 72% | Population Mitotic Cells (%) [4]: 46% | Population Normal (%) [4]: 90% | Population Pyknosed Nuclei (%) [4]: 16% | Population Tubulin-Different-Phenotype (%) [4]: 29% | Total Cell Count [4]: 362 | Population Apoptotic (%) [5]: 35% | Population Fragmented Nuclei (%) [5]: 11% | Population Healthy Nuclei (%) [5]: 73% | Population Hoechst High Intensity Objects (%) [5]: 5% | Population Membrane Permeable-Phenotype (%) [5]: 0% | Population Mitochondria Different-Phenotype (%) [5]: 28% | Population Mitotic Cells (%) [5]: 64% | Population Normal (%) [5]: 94% | Population Pyknosed Nuclei (%) [5]: 14% | Population Tubulin-Different-Phenotype (%) [5]: 20% | Total Cell Count [5]: 462 | Population Apoptotic (%) [6]: 27% | Population Fragmented Nuclei (%) [6]: 5% | Population Healthy Nuclei (%) [6]: 85% | Population Hoechst High Intensity Objects (%) [6]: 3% | Population Mitochondria Different-Phenotype (%) [6]: 27% | Population Mitotic Cells (%) [6]: 72% | Population Normal (%) [6]: 96% | Population Pyknosed Nuclei (%) [6]: 8% | Population Tubulin-Different-Phenotype (%) [6]: 10% | Total Cell Count [6]: 473 | Population Apoptotic (%) [7]: 18% | Population Fragmented Nuclei (%) [7]: 10% | Population Healthy Nuclei (%) [7]: 75% | Population Hoechst High Intensity Objects (%) [7]: 4% | Population Membrane Permeable-Phenotype (%) [7]: 0% | Population Mitochondria Different-Phenotype (%) [7]: 36% | Population Mitotic Cells (%) [7]: 81% | Population Normal (%) [7]: 95% | Population Pyknosed Nuclei (%) [7]: 14% | Population Tubulin-Different-Phenotype (%) [7]: 28% | Total Cell Count [7]: 446 | Population Apoptotic (%) [8]: 32% | Population Fragmented Nuclei (%) [8]: 8% | Population Healthy Nuclei (%) [8]: 82% | Population Hoechst High Intensity Objects (%) [8]: 8% | Population Membrane Permeable-Phenotype (%) [8]: 1% | Population Mitochondria Different-Phenotype (%) [8]: 49% | Population Mitotic Cells (%) [8]: 67% | Population Normal (%) [8]: 91% | Population Pyknosed Nuclei (%) [8]: 9% | Population Tubulin-Different-Phenotype (%) [8]: 17% | Total Cell Count [8]: 481 | Population Apoptotic (%) [9]: 29% | Population Fragmented Nuclei (%) [9]: 13% | Population Healthy Nuclei (%) [9]: 79% | Population Hoechst High Intensity Objects (%) [9]: 3% | Population Membrane Permeable-Phenotype (%) [9]: 0% | Population Mitochondria Different-Phenotype (%) [9]: 20% | Population Mitotic Cells (%) [9]: 70% | Population Normal (%) [9]: 96% | Population Pyknosed Nuclei (%) [9]: 6% | Population Tubulin-Different-Phenotype (%) [9]: 13% | Total Cell Count [9]: 822 | Population Apoptotic (%) [10]: 33% | Population Fragmented Nuclei (%) [10]: 11% | Population Healthy Nuclei (%) [10]: 83% | Population Hoechst High Intensity Objects (%) [10]: 1% | Population Mitochondria Different-Phenotype (%) [10]: 14% | Population Mitotic Cells (%) [10]: 66% | Population Normal (%) [10]: 98% | Population Pyknosed Nuclei (%) [10]: 5% | Population Tubulin-Different-Phenotype (%) [10]: 7% | Total Cell Count [10]: 770 | Population Apoptotic (%) [11]: 41% | Population Fragmented Nuclei (%) [11]: 13% | Population Healthy Nuclei (%) [11]: 78% | Population Hoechst High Intensity Objects (%) [11]: 4% | Population Membrane Permeable-Phenotype (%) [11]: 1% | Population Mitochondria Different-Phenotype (%) [11]: 32% | Population Mitotic Cells (%) [11]: 58% | Population Normal (%) [11]: 95% | Population Pyknosed Nuclei (%) [11]: 8% | Population Tubulin-Different-Phenotype (%) [11]: 16% | Total Cell Count [11]: 631 | Population Apoptotic (%) [12]: 33% | Population Fragmented Nuclei (%) [12]: 12% | Population Healthy Nuclei (%) [12]: 81% | Population Hoechst High Intensity Objects (%) [12]: 3% | Population Membrane Permeable-Phenotype (%) [12]: 0% | Population Mitochondria Different-Phenotype (%) [12]: 22% | Population Mitotic Cells (%) [12]: 66% | Population Normal (%) [12]: 96% | Population Pyknosed Nuclei (%) [12]: 6% | Population Tubulin-Different-Phenotype (%) [12]: 11% | Total Cell Count [12]: 724
